Here are results for 34 compounds from the M2OR odorant receptor database.

The target in the first test is T1, UniProt Q3U0P3.
T1 sequence (whole entry): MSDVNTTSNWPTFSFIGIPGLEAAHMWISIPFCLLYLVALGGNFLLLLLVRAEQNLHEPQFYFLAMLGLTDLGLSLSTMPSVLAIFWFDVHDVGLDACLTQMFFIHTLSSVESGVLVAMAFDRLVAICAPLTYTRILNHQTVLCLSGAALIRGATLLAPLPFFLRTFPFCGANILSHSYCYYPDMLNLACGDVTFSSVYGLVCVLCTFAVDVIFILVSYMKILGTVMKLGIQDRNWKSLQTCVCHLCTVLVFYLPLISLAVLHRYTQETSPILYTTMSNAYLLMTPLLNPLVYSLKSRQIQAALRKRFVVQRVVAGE
The conditions noted are these: stereoisomer not certain. The method, boiled down: (§1)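 Values were gathered from published papers (main text and supplementary material), with extra details requested from the original authors when needed, and checked for typos and inconsistencies. Each receptor–molecule pair is called responsive (active) if the original authors judged the measured signal statistically different from baseline, and non-responsive (inactive) otherwise. Assay methods varied by source, often transient mammalian cell-line luciferase assays. Recorded details include cell line, G-protein, co-transfected protein and tags.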
With `CCCCCCC=CC=O`, the “odorant receptor agonist call” value was “inactive”.
Still for that read-out and setting: the entry for `CCCCCC(C)O` (configuration not stated) is “inactive”; for `OCCc1ccccc1` it is “inactive”; for `CCCCCC(=Cc1ccccc1)C(OC)OC` it is “inactive”.
As to `Cc1ccc2c(c1)OCC(=O)CO2`, the “odorant receptor agonist call” value is “inactive”.
Same read-out and setting: the entry for `CC=C(C)C=O` is “inactive”; for `CCCCCCCCCCOC(C)=O` it is “inactive”.
The same measure, in the same setting: the entry for `CC(=O)C=CC1=C(C)CCCC1(C)C` is “inactive”.
Same read-out and setting: the entry for `CCCCCCC(C)O` (configuration not stated) is “inactive”.
Take `CC(=O)OC1(C)CCC23CC1C(C)(C)C2CCC3C` (configuration not stated): the “odorant receptor agonist call” value was “active”.
Still for that read-out and setting: as for `Cc1ccc(C(C)C)c(O)c1`, the entry is “inactive”; as for `COc1ccccc1`, “inactive”; as for `C1CCOCC1`, “inactive”.
Same read-out and setting: as for `CCSSCC`, the entry is “inactive”; as for `C=C(C)C1CCC(C)C(O)C1` (configuration not stated), “inactive”.
Still for that read-out and setting: as for `O=C(O)CCCCCCCCC(=O)O`, the entry is “inactive”; as for `Cc1ccccc1OC(=O)C(C)C`, “inactive”; as for `CC(=O)OCCc1ccccc1`, “inactive”.
For `CCCCCCCOC(=O)C(C)C`, the “odorant receptor agonist call” value is “inactive”.
On the same count and under the same terms, the entry for `C=C(C)C1CCC2(C)OC2C1` (configuration not stated) is “inactive”; for `C=CC(C)=CCC=C(C)CCC=C(C)C` it is “inactive”; for `C=CC(=O)CCCCC` it is “inactive”.
With `CSSSC`, the “odorant receptor agonist call” value is “inactive”.
Same read-out and setting: as for `CCCCCCC(=O)OCCCC`, the entry is “inactive”; as for `CCCCCC=CCCC=O`, “inactive”.
The same measure, in the same setting: the entry for `CCN(CC)CC` is “inactive”; for `O=C(O)C1CCC1` it is “inactive”; for `CC(C)=CCCC(C)=CCOC(=O)C(C)C` it is “inactive”.
The same measure, in the same setting: the entry for `CCCCCC(C=O)=Cc1ccccc1` is “inactive”; for `OCC=Cc1ccccc1` it is “inactive”; for `CC1CC=CCCCCCCCCCC(=O)C1` (configuration not stated) it is “inactive”.
Consider `C=CC(=C)CCC=C(C)CCC=C(C)C`, for which the “odorant receptor agonist call” value is “inactive”.
Same read-out and setting: as for `CCSCC`, the entry is “inactive”; as for `CCCCCCCCCC=CC=O`, “inactive”.

In another test the target is T2, UniProt Q7TQU8.
T2 sequence (whole entry): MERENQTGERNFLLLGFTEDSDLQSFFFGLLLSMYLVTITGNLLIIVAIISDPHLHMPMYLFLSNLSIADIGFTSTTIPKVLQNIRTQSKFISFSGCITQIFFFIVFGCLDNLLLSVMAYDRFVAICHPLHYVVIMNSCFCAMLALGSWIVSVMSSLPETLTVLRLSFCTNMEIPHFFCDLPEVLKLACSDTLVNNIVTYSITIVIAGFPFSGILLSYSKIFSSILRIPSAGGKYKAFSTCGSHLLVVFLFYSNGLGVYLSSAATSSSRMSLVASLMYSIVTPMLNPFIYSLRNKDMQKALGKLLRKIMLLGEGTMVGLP
Conditions: stereoisomer not certain. In a few lines: as §1
Take `CCCCCCC=CC=O`: the “odorant receptor agonist call” value is “inactive”.
Same read-out and setting: the entry for `CCCCCC(C)O` (configuration not stated) is “inactive”; for `OCCc1ccccc1` it is “inactive”; for `CCCCCC(=Cc1ccccc1)C(OC)OC` it is “inactive”.
As for `Cc1ccc2c(c1)OCC(=O)CO2`, the “odorant receptor agonist call” value is “inactive”.
Same read-out and setting: the entry for `CC=C(C)C=O` is “inactive”; for `CCCCCCCCCCOC(C)=O` it is “inactive”.
Still for that read-out and setting: as for `CC(=O)C=CC1=C(C)CCCC1(C)C`, the entry is “inactive”; as for `CCCCCCC(C)O` (configuration not stated), “inactive”.
Same read-out and setting: the entry for `CC(=O)OC1(C)CCC23CC1C(C)(C)C2CCC3C` (configuration not stated) is “active”; for `Cc1ccc(C(C)C)c(O)c1` it is “inactive”.
For `COc1ccccc1`, the “odorant receptor agonist call” value is “inactive”.
On the same count and under the same terms, as for `C1CCOCC1`, the entry is “inactive”; as for `CCSSCC`, “inactive”; as for `C=C(C)C1CCC(C)C(O)C1` (configuration not stated), “inactive”.
`O=C(O)CCCCCCCCC(=O)O`: the “odorant receptor agonist call” value is “inactive”.
Still for that read-out and setting: as for `Cc1ccccc1OC(=O)C(C)C`, the entry is “inactive”; as for `CC(=O)OCCc1ccccc1`, “inactive”.
The same measure, in the same setting: the entry for `CCCCCCCOC(=O)C(C)C` is “inactive”; for `C=C(C)C1CCC2(C)OC2C1` (configuration not stated) it is “inactive”; for `C=CC(C)=CCC=C(C)CCC=C(C)C` it is “inactive”.
With `C=CC(=O)CCCCC`, the “odorant receptor agonist call” value is “inactive”.
Same read-out and setting: as for `CSSSC`, the entry is “inactive”.
Same read-out and setting: as for `CCCCCCC(=O)OCCCC`, the entry is “inactive”; as for `CCCCCC=CCCC=O`, “inactive”.
As for `CCN(CC)CC`, the “odorant receptor agonist call” value was “inactive”.
Same read-out and setting: the entry for `O=C(O)C1CCC1` is “inactive”; for `CC(C)=CCCC(C)=CCOC(=O)C(C)C` it is “inactive”; for `CCCCCC(C=O)=Cc1ccccc1` it is “inactive”.
On the same count and under the same terms, as for `OCC=Cc1ccccc1`, the entry is “inactive”.
On the same count and under the same terms, the entry for `CC1CC=CCCCCCCCCCC(=O)C1` (configuration not stated) is “inactive”; for `C=CC(=C)CCC=C(C)CCC=C(C)C` it is “inactive”; for `CCSCC` it is “inactive”.
As to `CCCCCCCCCC=CC=O`, the “odorant receptor agonist call” value was “inactive”.

Another test addresses T3, UniProt Q7TR79.
T3 sequence (whole entry): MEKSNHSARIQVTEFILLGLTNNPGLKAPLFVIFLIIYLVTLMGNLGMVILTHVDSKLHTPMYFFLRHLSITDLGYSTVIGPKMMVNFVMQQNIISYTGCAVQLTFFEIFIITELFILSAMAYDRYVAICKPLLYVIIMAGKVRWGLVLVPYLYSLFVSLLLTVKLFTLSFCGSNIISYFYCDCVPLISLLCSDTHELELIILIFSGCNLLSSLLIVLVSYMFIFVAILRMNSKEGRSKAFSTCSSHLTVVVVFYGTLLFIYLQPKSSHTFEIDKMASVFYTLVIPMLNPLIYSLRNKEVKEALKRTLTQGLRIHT
Conditions: stereoisomer not certain. The method, boiled down:
as §1
Regarding `CCCCCCC=CC=O`, the “odorant receptor agonist call” value was “inactive”.
`CCCCCC(C)O` (configuration not stated): the “odorant receptor agonist call” value is “inactive”.
Turning to `OCCc1ccccc1`, the “odorant receptor agonist call” value is “inactive”.
Still for that read-out and setting: the entry for `CCCCCC(=Cc1ccccc1)C(OC)OC` is “inactive”.
On the same count and under the same terms, as for `Cc1ccc2c(c1)OCC(=O)CO2`, the entry is “inactive”; as for `CC=C(C)C=O`, “inactive”.
Same read-out and setting: the entry for `CCCCCCCCCCOC(C)=O` is “inactive”; for `CC(=O)C=CC1=C(C)CCCC1(C)C` it is “inactive”.
As for `CCCCCCC(C)O` (configuration not stated), the “odorant receptor agonist call” value is “inactive”.
Still for that read-out and setting: the entry for `CC(=O)OC1(C)CCC23CC1C(C)(C)C2CCC3C` (configuration not stated) is “inactive”; for `Cc1ccc(C(C)C)c(O)c1` it is “inactive”; for `COc1ccccc1` it is “inactive”.
The same measure, in the same setting: the entry for `C1CCOCC1` is “inactive”.
As for `CCSSCC`, the “odorant receptor agonist call” value is “inactive”.
Same read-out and setting: the entry for `C=C(C)C1CCC(C)C(O)C1` (configuration not stated) is “inactive”.
Turning to `O=C(O)CCCCCCCCC(=O)O`, the “odorant receptor agonist call” value is “inactive”.
The same measure, in the same setting: as for `Cc1ccccc1OC(=O)C(C)C`, the entry is “inactive”; as for `CC(=O)OCCc1ccccc1`, “inactive”; as for `CCCCCCCOC(=O)C(C)C`, “inactive”.
Consider `C=C(C)C1CCC2(C)OC2C1` (configuration not stated), for which the “odorant receptor agonist call” value is “inactive”.
`C=CC(C)=CCC=C(C)CCC=C(C)C`: the “odorant receptor agonist call” value is “inactive”.
Still for that read-out and setting: as for `C=CC(=O)CCCCC`, the entry is “inactive”; as for `CSSSC`, “inactive”; as for `CCCCCCC(=O)OCCCC`, “inactive”.
Same read-out and setting: as for `CCCCCC=CCCC=O`, the entry is “inactive”.
On the same count and under the same terms, as for `CCN(CC)CC`, the entry is “inactive”; as for `O=C(O)C1CCC1`, “inactive”.
On to `CC(C)=CCCC(C)=CCOC(=O)C(C)C`, for which the “odorant receptor agonist call” value is “inactive”.
`CCCCCC(C=O)=Cc1ccccc1`: the “odorant receptor agonist call” value was “inactive”.
For the compound `OCC=Cc1ccccc1`, the “odorant receptor agonist call” value is “inactive”.
On the same count and under the same terms, the entry for `CC1CC=CCCCCCCCCCC(=O)C1` (configuration not stated) is “inactive”; for `C=CC(=C)CCC=C(C)CCC=C(C)C` it is “inactive”; for `CCSCC` it is “inactive”.
Still for that read-out and setting: as for `CCCCCCCCCC=CC=O`, the entry is “inactive”.
